ChEMBL document CHEMBL1129933, “Tyrosine kinase inhibitors. 6. Structure-activity relationships among N- and 3-substituted 2,2'-diselenobis(1H-indoles) for inhibition of protein tyrosine kinases and comparative in vitro and in vivo studies against selected sulfur congeners” (J Med Chem, 1997)

Key:
[1] = target: T1, Epidermal growth factor receptor (Homo sapiens, UniProt P00533); assay: Inhibition of epidermal growth factor receptor (EGFr)
[2] = target: T2, Platelet-derived growth factor receptor beta (Mus musculus, UniProt P05622); assay: Inhibition of Platelet-derived growth factor receptor beta (PDGFr)
Procedure, shortened: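 Full-length mouse PDGF-β receptor was overexpressed in baculovirus-infected insect cells and assayed as cell lysates. Read-out was 32P-phosphate transfer from ATP into TCA-precipitable poly(Glu,Tyr) 4:1. IC50 values are means of duplicates from at least two separate experiments.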

[3] = Inhibition of Src tyrosine kinase
Procedure, shortened: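 v-src protein came from baculovirus-infected insect cells. Kinase activity was measured as 32P incorporation from ATP into TCA-precipitable random Glu/Tyr (4:1) copolymer. IC50 values are means of duplicates from at least two separate experiments.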

[4] = Inhibition of mouse Swiss 3T3 fibroblasts proliferation; type: functional, cell-based
Procedure, shortened: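 Swiss 3T3 mouse fibroblast growth assay. IC50 is the concentration reducing cell growth rate by 50%, as the mean of duplicates from at least two separate experiments.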

[5] = Inhibition of Src tyrosine kinase using ATP substrate
Procedure, shortened: (§1)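 v-src kinase inhibition kinetics were run with either ATP or the Glu/Tyr peptide polymer substrate varied. Ki (µM) was obtained by nonlinear regression using Cleland's equations. Inhibition type was assigned by comparing Ki values from slope and intercept determinations.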

[6] = target: T1, Epidermal growth factor receptor; assay: Inhibition of epidermal growth factor receptor (EGFr) using peptide substrate
Procedure, shortened: (§2)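 EGFr came from membrane vesicles shed by human A431 carcinoma cells. Activity was measured as 32P-phosphate transfer from ATP into a TCA-precipitable glutamate/tyrosine (4:1) random copolymer. ATP or peptide polymer substrate was varied. Ki was obtained by nonlinear regression with Cleland's equations, comparing slope and intercept determinations to assign the inhibition type.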

[7] = Inhibition of Src tyrosine kinase using peptide substrate; procedure, shortened: as §1
[8] = target: T1, Epidermal growth factor receptor; assay: Inhibition of epidermal growth factor receptor (EGFr) using ATP substrate; procedure, shortened: as §2
[9] = tested on: A-431; assay: In vivo activity against human A431 epidermoid xenograft, weight change after 0.5 mg/kg/day sc dose for 1-27 days; type: functional, organism-based
Procedure, shortened: (§3)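 Nude mice (NCr nu/nu, 18-22 g) bearing sc A431 fragments in the right axilla (day 0) received continuous sc infusion from an Alzet miniosmotic pump implanted under ketamine-xylazine. Pumps were removed or replaced under lidocaine-epinephrine for longer therapy, in 7-day and 27-day studies. Daily dose was the maximum deliverable without significant precipitation. Weight change was taken as the maximum treatment-related loss.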

[10] = Inhibition of DNA synthesis; type: functional
Procedure, shortened: (§4)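 Log-phase cells were drug-treated for 2 h, then exposed for 2 h to 1 µM [methyl-3H]thymidine (DNA), [5-3H]uridine (RNA) or (S)-[4,5-3H]leucine (protein), each at 1 µCi/nmol. Cells were trypsinized into ice-cold 15% TCA, and precipitates were collected on glass-fibre filters, washed, and counted by scintillation.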

[11] = tested on: C6; assay: In vivo activity against C6 glioma xenograft, net cell kill at 1.8 mg/kg administered intraperitoneally for 9 days; type: functional; settings: route intraperitoneal
Procedure, shortened: (§5)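 […] C6 glioma xenograft, serially passaged in NCr nu/nu nude mice, implanted sc as tumor fragments in the right axilla on day 0. Mice weighed 18-22 g and were randomized. Dosing was ip bolus on a d1-9 daily schedule in 10% DMA in 50 mM lactic acid buffer, pH 4.0, by average cage weight. Weight change is the maximum treatment-related weight loss in the growth delay assay.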

[12] = tested on: A-431; assay: In vivo activity against human A431 epidermoid xenograft, tumor growth delay (T-C, days) at 0.5 mg/kg/day administered subcutaneously for 1-27 days; settings: route subcutaneous
[13] = tested on: C6; assay: In vivo activity against C6 glioma xenograft, weight change after 1.8 mg/kg ip dose for 9 days; type: functional; settings: route intraperitoneal; procedure, shortened: as §5
[14] = Inhibition of RNA synthesis; type: functional; procedure, shortened: as §4
[15] = target: T2, Platelet-derived growth factor receptor beta; assay: Inhibition of platelet-derived growth factor receptor (PDGFr) autophosphorylation; type: functional
Procedure, shortened: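 Swiss 3T3 fibroblasts were treated 2 h with a range of compound concentrations, then stimulated 5 min with growth factor. Receptor tyrosine phosphorylation was assessed by cell extraction and western blotting.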

[16] = tested on: A-431; assay: In vivo activity against human A431 epidermoid xenograft, net cell kill at 0.5 mg/kg/day administered subcutaneously for 1-27 days; type: functional; settings: route subcutaneous
Procedure, shortened: (§6)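 Nude mice (NCr nu/nu), 18-22 g, randomized, implanted sc in the right axilla with serially passaged A431 tumor fragments on day 0. Dosing was by ip bolus or continuous sc Alzet miniosmotic pump infusion, by average cage weight. Vehicle was distilled H2O or 10% DMA in 50 mM lactic acid buffer, pH 4.0, depending on compound. Net cell kill = net log reduction in tumor burden between first and last treatments.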

[17] = tested on: A-431; assay: In vivo activity against human A431 epidermoid xenograft, weight change after 0.5 mg/kg/day sc dose for 9-15 days; type: functional; settings: route subcutaneous; procedure, shortened: as §3
[18] = target: Epidermal growth factor receptor (Mus musculus) (UniProt Q01279); assay: Inhibition of epidermal growth factor receptor (EGFr) autophosphorylation
[19] = Inhibition of protein synthesis; type: functional; procedure, shortened: as §4
[20] = target: Fibroblast growth factor receptor (Mus musculus, UniProt P21803+Q03142+P16092+Q61851); assay: Inhibition of fibroblast growth factor (bFGF)-mediated autophosphorylation of FGF-R in Swiss 3T3 mouse fibroblasts; type: functional
Procedure, shortened: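 Swiss 3T3 fibroblasts were treated 2 h with a range of compound concentrations, then stimulated for 5 min with growth factor (bFGF). Receptor tyrosine phosphorylation was read by extraction and western blotting.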

[21] = tested on: A-431; assay: In vivo activity against human A431 epidermoid xenograft, tumor growth delay (T-C) at 0.5 mg/kg/day administered subcutaneously for 9-15 days; settings: route subcutaneous
[22] = tested on: A-431; assay: In vivo activity against human A431 epidermoid xenograft, net cell kill at 0.5 mg/kg/day administered subcutaneously for 9-15 days; type: functional; settings: route subcutaneous; procedure, shortened: as §6
[23] = tested on: C6; assay: In vivo activity against C6 glioma xenograft, tumor growth delay (T-C, days) at 1.8 mg/kg ip dose for 9 days; settings: route intraperitoneal

T1 sequence (P00533 whole entry): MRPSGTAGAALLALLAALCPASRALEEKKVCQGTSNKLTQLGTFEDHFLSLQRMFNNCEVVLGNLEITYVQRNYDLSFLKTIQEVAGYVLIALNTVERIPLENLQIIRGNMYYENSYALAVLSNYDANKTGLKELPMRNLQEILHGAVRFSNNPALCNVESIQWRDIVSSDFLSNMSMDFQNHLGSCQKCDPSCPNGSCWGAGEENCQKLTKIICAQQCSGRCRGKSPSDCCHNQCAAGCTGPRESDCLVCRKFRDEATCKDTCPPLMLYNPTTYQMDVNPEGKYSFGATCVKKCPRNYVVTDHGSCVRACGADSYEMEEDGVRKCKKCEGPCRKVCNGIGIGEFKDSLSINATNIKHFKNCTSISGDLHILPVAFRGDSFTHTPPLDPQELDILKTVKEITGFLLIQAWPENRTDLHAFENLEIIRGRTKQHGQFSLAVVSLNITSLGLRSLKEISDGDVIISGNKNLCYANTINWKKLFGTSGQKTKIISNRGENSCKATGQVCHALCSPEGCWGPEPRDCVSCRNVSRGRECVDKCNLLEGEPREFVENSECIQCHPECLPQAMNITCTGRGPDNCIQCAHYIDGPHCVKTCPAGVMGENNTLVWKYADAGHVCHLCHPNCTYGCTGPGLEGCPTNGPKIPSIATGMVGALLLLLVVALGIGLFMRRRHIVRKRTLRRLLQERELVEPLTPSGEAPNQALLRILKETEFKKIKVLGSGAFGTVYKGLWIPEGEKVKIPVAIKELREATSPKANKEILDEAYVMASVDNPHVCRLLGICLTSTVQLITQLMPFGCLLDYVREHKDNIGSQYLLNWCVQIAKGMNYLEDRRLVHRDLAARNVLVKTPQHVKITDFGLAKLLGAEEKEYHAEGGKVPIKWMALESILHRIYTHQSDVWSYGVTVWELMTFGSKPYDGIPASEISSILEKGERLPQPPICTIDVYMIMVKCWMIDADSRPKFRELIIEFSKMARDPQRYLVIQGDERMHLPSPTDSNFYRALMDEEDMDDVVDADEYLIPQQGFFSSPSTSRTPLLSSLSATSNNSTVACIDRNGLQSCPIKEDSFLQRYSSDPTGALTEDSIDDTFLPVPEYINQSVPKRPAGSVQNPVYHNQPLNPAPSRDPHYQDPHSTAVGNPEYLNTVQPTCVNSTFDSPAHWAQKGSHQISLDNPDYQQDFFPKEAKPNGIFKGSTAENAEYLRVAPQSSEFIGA
T2 sequence (P05622 whole entry): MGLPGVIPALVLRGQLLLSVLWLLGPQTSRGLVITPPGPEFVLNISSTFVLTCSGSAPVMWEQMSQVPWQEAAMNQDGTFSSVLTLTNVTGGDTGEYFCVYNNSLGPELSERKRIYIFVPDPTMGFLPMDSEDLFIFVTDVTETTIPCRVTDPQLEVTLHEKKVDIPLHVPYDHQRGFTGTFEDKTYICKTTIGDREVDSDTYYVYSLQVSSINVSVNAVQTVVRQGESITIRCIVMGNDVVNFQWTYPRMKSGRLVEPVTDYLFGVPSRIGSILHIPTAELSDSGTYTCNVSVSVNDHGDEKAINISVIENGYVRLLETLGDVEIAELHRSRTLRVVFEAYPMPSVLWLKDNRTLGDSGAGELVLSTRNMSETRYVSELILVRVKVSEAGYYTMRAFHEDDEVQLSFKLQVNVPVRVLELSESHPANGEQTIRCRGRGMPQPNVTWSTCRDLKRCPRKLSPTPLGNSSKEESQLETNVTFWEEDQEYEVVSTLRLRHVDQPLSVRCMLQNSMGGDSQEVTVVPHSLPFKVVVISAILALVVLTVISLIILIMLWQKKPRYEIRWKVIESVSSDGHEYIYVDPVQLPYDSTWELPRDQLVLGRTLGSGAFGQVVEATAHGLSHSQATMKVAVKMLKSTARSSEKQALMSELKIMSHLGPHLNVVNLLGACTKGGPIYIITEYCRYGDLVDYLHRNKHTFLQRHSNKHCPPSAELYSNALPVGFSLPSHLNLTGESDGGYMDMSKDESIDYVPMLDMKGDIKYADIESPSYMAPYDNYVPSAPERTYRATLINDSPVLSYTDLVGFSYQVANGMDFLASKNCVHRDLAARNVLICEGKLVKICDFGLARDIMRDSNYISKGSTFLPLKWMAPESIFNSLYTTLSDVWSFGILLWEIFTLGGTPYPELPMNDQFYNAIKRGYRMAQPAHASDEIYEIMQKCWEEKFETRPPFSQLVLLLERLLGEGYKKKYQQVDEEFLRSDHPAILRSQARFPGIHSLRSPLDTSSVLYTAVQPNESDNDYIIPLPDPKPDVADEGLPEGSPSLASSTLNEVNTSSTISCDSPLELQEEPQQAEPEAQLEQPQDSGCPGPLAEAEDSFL
Sequence of Epidermal growth factor receptor (Mus musculus) (Q01279 whole entry, looked up): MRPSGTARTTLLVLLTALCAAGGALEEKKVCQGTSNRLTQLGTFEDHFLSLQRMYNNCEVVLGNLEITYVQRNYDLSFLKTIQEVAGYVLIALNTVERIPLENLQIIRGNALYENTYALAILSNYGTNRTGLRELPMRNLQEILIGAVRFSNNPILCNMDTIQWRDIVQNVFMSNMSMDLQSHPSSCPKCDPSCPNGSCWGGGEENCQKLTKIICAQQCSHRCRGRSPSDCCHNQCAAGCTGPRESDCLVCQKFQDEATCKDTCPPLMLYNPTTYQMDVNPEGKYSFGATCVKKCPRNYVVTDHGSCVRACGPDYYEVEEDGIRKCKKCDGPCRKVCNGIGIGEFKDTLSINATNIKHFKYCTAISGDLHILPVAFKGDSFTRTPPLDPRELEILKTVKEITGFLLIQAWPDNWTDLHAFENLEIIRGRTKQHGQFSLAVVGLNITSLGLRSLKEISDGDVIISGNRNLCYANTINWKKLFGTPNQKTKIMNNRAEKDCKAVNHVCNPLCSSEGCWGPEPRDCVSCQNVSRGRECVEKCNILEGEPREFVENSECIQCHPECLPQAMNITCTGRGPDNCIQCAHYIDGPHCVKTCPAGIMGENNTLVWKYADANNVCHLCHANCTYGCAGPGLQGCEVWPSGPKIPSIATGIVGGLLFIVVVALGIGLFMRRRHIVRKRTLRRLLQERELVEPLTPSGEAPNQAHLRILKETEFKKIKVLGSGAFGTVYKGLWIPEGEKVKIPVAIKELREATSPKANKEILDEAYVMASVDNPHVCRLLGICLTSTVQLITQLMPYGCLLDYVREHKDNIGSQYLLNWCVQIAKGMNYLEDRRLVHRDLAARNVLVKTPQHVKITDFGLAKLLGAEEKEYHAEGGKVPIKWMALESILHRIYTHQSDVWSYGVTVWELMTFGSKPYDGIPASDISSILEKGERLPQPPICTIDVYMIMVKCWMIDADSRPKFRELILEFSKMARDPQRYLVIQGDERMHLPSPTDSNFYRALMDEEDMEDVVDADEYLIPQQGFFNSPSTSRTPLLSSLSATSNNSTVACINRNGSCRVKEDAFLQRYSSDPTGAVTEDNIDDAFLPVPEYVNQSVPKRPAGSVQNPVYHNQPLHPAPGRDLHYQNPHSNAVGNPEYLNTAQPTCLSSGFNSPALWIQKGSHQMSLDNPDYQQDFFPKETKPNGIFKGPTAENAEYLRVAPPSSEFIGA

## O=C(NCc1ccccc1)[C@H](Cc1c([Se][Se]c2[nH]c3ccccc3c2C[C@@H](NC(=O)C(F)(F)F)C(=O)NCc2ccccc2)[nH]c2ccccc12)NC(=O)C(F)(F)F
[1]
  IC50: 7 µM
[2]
  IC50: > 50 µM
[3]
  IC50: 6.2 µM

## Cn1c([Se][Se]c2c(C(=O)OC(C)(C)C)c3ccccc3n2C)c(C(=O)OC(C)(C)C)c2ccccc21
[1]
  IC50: > 100 µM
[2]
  IC50: > 31 µM
[3]
  IC50: 1.5 µM

## CCN(CC)CCNC(=O)c1c([Se][Se]c2c(C(=O)NCCN(CC)CC)c3ccccc3n2C)n(C)c2ccccc12
[2]
  IC50: 3.4 µM
[3]
  IC50: 1.8 µM
[4]; Mus musculus
  IC50: 19.5 µM

## CNC(=O)c1c([Se][Se]c2c(C(=O)NC)c3ccccc3n2C)n(C)c2ccccc12
[1]
  IC50: 6.1 µM
[5]
  Ki: 0.8 µM
[2]
  IC50: 4.7 µM
[3]
  IC50: 0.4 µM
[4]; Mus musculus
  IC50: 5.5 µM
[6]
  Ki: 3.9 µM
[7]
  Ki: 0.6 µM
[8]
  Ki: 3.1 µM

## CNC(=O)c1c(SSc2c(C(=O)NC)c3ccccc3n2C)n(C)c2ccccc12
[1]
  IC50: 6.9 µM
[5]
  Ki: 8 µM
[2]
  IC50: 28.1 µM
[3]
  IC50: 6.7 µM
[6]
  Ki: 3.9 µM
[7]
  Ki: 1.4 µM
[8]
  Ki: 2.3 µM

## O=C(NCc1ccccc1)[C@H](Cc1c([Se]c2[nH]c3ccccc3c2C[C@@H](NC(=O)C(F)(F)F)C(=O)NCc2ccccc2)[nH]c2ccccc12)NC(=O)C(F)(F)F
[1]
  IC50: > 50 µM
[2]
  IC50: > 50 µM
[3]
  IC50: > 50 µM

## N[C@H](Cc1c([Se][Se]c2[nH]c3ccccc3c2C[C@H](N)C(=O)NCc2ccccc2)[nH]c2ccccc12)C(=O)NCc1ccccc1 (stereo in doubt; 33) [listing 1 of 2 here]
[9]
  Weight change: Weight gain

## Cn1c([Se][Se]c2c(C(=O)O)c3ccccc3n2C)c(C(=O)O)c2ccccc21
[2]
  IC50: 17.4 µM
[3]
  IC50: 2.4 µM
[4]; Mus musculus
  IC50: 8 µM

## CNC(=O)c1c([Se][Se]c2[nH]c3ccccc3c2C(=O)NC)[nH]c2ccccc12
[2]
  IC50: 8 µM
[3]
  IC50: 2.8 µM
[4]; Mus musculus
  IC50: 1 µM

## CCN(CC)CCn1c([Se][Se]c2c(C(=O)NC)c3ccccc3n2CCN(CC)CC)c(C(=O)NC)c2ccccc21
[2]
  IC50: 50 µM
[3]
  IC50: 1.7 µM

## N[C@H](Cc1c([Se][Se]c2[nH]c3ccccc3c2C[C@H](N)C(=O)NCc2ccccc2)[nH]c2ccccc12)C(=O)NCc1ccccc1 (stereo in doubt; 34)
[1]
  IC50: 1.3 µM
[2]
  IC50: 25.5 µM
[3]
  IC50: 3.8 µM
[4]
  IC50: 0.6 µM
[6]
  Ki: 5.6 µM
[8]
  Ki: 2.7 µM

## CCN(CC)CCNC(=O)c1c([Se][Se]c2[nH]c3ccccc3c2C(=O)NCCN(CC)CC)[nH]c2ccccc12
[2]
  IC50: 12.8 µM
[3]
  IC50: 3.6 µM
[4]; Mus musculus
  IC50: 8 µM

## N[C@H](Cc1c([Se][Se]c2[nH]c3ccccc3c2C[C@H](N)C(=O)NCc2ccccc2)[nH]c2ccccc12)C(=O)NCc1ccccc1 (stereo in doubt; 33) [listing 2 of 2 here]
[10]
  IC50: 0.18 µM
[11]
  Net cell kill: -0.2 log10
[1]
  IC50: 0.9 µM
[2]
  IC50: 14.1 µM
[3]
  IC50: 2 µM
[12]
  T-C: 10.8 days
[13]
  Weight change: -0.9 g
[14]
  IC50: 0.35 µM
[15]
  IC50: 0.57 µM
[16]
  Net cell kill: -0.4 log10
[4]; Mus musculus
  IC50: 0.54 µM
[17]
  Weight change: -0.2 g
[18]
  IC50: 4.2 µM
[19]
  IC50: 0.17 µM
[20]
  IC50: 0.2 µM
[21]
  T-C: 2.2 days
[22]
  Net cell kill: -0.2 log10
[23]
  T-C: 2 days
